Reference: ChEMBL document CHEMBL1143767, “Identification, biological activity, and mechanism of the anti-ischemic quinolone analog” (2007)
≈ marks a conversion by molar mass, not a printed value.

Assays:
SH-SY5Y [1] = assay: Cell viability of human SH-SY5Y cells at 0.1 uM after 24 hrs by MTS assay; format: functional
Outline: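 SH-SY5Y cells were grown in 1:1 EMEM/F12K with 10% heat-inactivated FBS at 37 °C and 5% CO₂. One day after plating, cells were pretreated with compound for 2 h, then exposed to hydrogen peroxide for 24 h. MTS reagent was added for 3 h at 37 °C and OD read at 490 nm. Viability is % of control, from at least two independent experiments in triplicate.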

Rattus norvegicus [2] = assay: Cardioprotective effect in Sprague-Dawley rat myocardial infarction model assessed as reduction of infract size in heart at 0.001 mg/kg, ip; format: functional; parameters: scale not given: the % may be the effect or the level left; details: route intraperitoneal
Outline: (§1)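 Male Sprague–Dawley rats (260–290 g) were anesthetized with ketamine ([…]) and xylazine (5 mg/kg). A single ip dose was given 1 h before regional myocardial ischemia (30 min), followed by 3 h reperfusion. After 1% Evans blue, the left ventricle was cut into two slices and stained with TTC. Infarct size was expressed as % of area at risk versus vehicle, using Student's t-test (P < 0.05).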

Staphylococcus aureus = assay: Antibacterial activity against Staphylococcus aureus ATCC 25923 after 16 to 18 hrs by agar dilution method; format: functional
Outline: (§2)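 Agar dilution MIC following CLSI guidance. E. faecalis was grown on Brain–Heart Infusion agar and the other strains on Mueller Hinton agar. Compounds were diluted in DMSO or 0.1 M NaOH in twofold steps to give final concentrations of 0.06–128 µg/mL. Inocula of 10^4 cfu/spot were incubated 16–18 h at 36 °C in ambient air. MIC was taken as the lowest concentration preventing visible growth.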

Rattus norvegicus [3] = assay: Cardioprotective effect in Sprague-Dawley rat myocardial infarction model assessed as reduction of infract area in heart at 0.001 mg/kg, ip; format: functional; parameters: scale not given: the % may be the effect or the level left; details: route intraperitoneal; outline: as §1
Rattus norvegicus [4] = assay: Antiischemic effect in Sprague-Dawley rat focal ischemic sroke model assessed as reduction of infract size in brain at 0.01 mg/kg, ip after 24 hrs under post-ischemic conditions; parameters: scale not given: the % may be the effect or the level left; details: route intraperitoneal
Rattus norvegicus [5] = assay: Cardioprotective effect in Sprague-Dawley rat myocardial infarction model assessed as reduction of infract area in heart at 0.1 mg/kg, ip; format: functional; parameters: scale not given: the % may be the effect or the level left; details: route intraperitoneal; outline: as §1
Rattus norvegicus [6] = assay: Cardioprotective effect in Sprague-Dawley rat myocardial infarction model assessed as reduction of infract area in heart at 0.01 mg/kg, ip; format: functional; parameters: scale not given: the % may be the effect or the level left; details: route intraperitoneal; outline: as §1
Enterococcus faecalis = assay: Antibacterial activity against Enterococcus faecalis ATCC 29212 after 16 to 18 hrs by agar dilution method; format: functional; outline: as §2
Rattus norvegicus [7] = assay: Antiischemic effect in Sprague-Dawley rat focal ischemic sroke model assessed as reduction of infract size in brain at 0.01 mg/kg, ip after 24 hrs under pre-ischemic conditions; format: functional; parameters: scale not given: the % may be the effect or the level left; details: route intraperitoneal
Outline: (§3)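 Rat MCAO with 2 h ischemia and 22 h reperfusion, pre-ischemic regimen. Compound was given ip three times: 3 h and 1 h before, and 1 h after, MCA occlusion. Brains were removed 24 h after ischemia, cut into seven slices, and stained with TTC. Infarct volume was measured by computer-assisted planimetry and expressed as % reduction versus vehicle-treated rats.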

Bacillus subtilis = assay: Antimicrobial activity against Bacillus subtilis ATCC 6633 after 16 to 18 hrs by agar dilution method; format: functional
Outline: (§4)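 Agar dilution MIC per CLSI on Mueller Hinton agar. Stocks were diluted in DMSO or 0.1 M NaOH as a twofold series, with final concentrations 0.06–128. Plates were spotted at 10⁴ cfu/spot and incubated in ambient air at 36 °C for 16–18 h. MIC was the lowest concentration that prevented visible growth.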

Rattus norvegicus [8] = assay: Antiischemic effect in Sprague-Dawley rat focal ischemic sroke model assessed as reduction of infract size in brain at 0.001 mg/kg, ip after 24 hrs under pre-ischemic conditions; format: functional; parameters: scale not given: the % may be the effect or the level left; details: route intraperitoneal; outline: as §3
Rattus norvegicus [9] = assay: Cardioprotective effect in Sprague-Dawley rat myocardial infarction model assessed as reduction of infract size in heart at 0.01 mg/kg, ip; format: functional; parameters: scale not given: the % may be the effect or the level left; details: route intraperitoneal; outline: as §1
SH-SY5Y [10] = assay: Enhancement of cell viability of human SH-SY5Y cells at 0.1 uM after 24 hrs by MTS assay relative to control; format: functional
Outline: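 SH-SY5Y neuroblastoma cells were grown in 1:1 EMEM/F12K with 10% heat-inactivated FBS at 37 °C, 5% CO2. After 1 day, cells were pretreated with compound at 0.1 µM for 2 h, then exposed to 200 µM H2O2 for 24 h. Viability was read by MTS (3 h, 37 °C, OD 490 nm) as a percentage of control. At least two independent experiments, each in triplicate.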

[11] = tested on: Staphylococcus epidermidis; assay: Antibacterial activity against Staphylococcus epidermidis ATCC 12228 after 16 to 18 hrs by agar dilution method; format: functional; outline: as §2
Enterobacter cloacae = assay: Antibacterial activity against Enterobacter cloacae ATCC 13047 after 16 to 18 hrs by agar dilution method; format: functional
Rattus norvegicus [12] = assay: Antiischemic effect in Sprague-Dawley […] sroke model assessed as reduction of infract size in brain at 0.1 mg/kg, ip after 24 hrs under pre-ischemic conditions; format: functional; parameters: scale not given: the % may be the effect or the level left; details: route intraperitoneal; outline: as §3
Escherichia coli = assay: Antibacterial activity against Escherichia coli ATCC 25922 after 16 to 18 hrs by agar dilution method; format: functional; outline: as §2
Serratia marcescens = assay: Antibacterial activity against Serratia marcescens ATCC 27117 after 16 to 18 hrs by agar dilution method; format: functional; outline: as §4

SMILES | Activity (SH-SY5Y [1]) | MIC (Staphylococcus aureus) | MIC (Enterococcus faecalis) | MIC (Bacillus subtilis) | MIC [11] | MIC (Serratia marcescens) | other results
O=C(O)c1cn(C2CC2)c2ccccc2c1=O | 39% |  |  |  |  |  | 
O=C(O)c1cn(C2CC2)c2cc(N3CCNCC3)ccc2c1=O | 61.7% | 32 mg/L (≈ 102 µM) | 64 mg/L (≈ 204 µM) | 8 mg/L (≈ 25.5 µM) | 16 mg/L (≈ 51.1 µM) | 4 mg/L (≈ 12.8 µM) | Activity (Rattus norvegicus [2]): 14.2%; Activity (Rattus norvegicus [3]): 62.1%; Activity (Rattus norvegicus [4]): 8.9%; Activity (Rattus norvegicus [5]): 78.3%; Activity (Rattus norvegicus [6]): 53.1%; Activity (Rattus norvegicus [7]): 32.1%; Activity (Rattus norvegicus [8]): 9.6%; Activity (Rattus norvegicus [9]): 26.6%; Activity (SH-SY5Y [10]): 42%; MIC (Enterobacter cloacae): 1 mg/L (≈ 3.19 µM); Activity (Rattus norvegicus [12]): 5.3%; MIC (Escherichia coli): 0.5 mg/L (≈ 1.6 µM)
O=C(O)c1cn(C2CC2)c2cc(N3CCCCC3)c(F)cc2c1=O | 44.1% |  |  |  |  |  | 
O=C(O)c1cn(C2CC2)c2cc(C3CCNCC3)c(F)cc2c1=O | 42.4% |  |  |  |  |  | 
O=C(O)c1cn(C2CC2)c2cc(N3CCNCC3)c(F)cc2c1=O [CIPROFLOXACIN] | 46.5% | 2 mg/L (≈ 6.04 µM) | 2 mg/L (≈ 6.04 µM) | 1 mg/L (≈ 3.02 µM) | 1 mg/L (≈ 3.02 µM) | 0.125 mg/L (≈ 0.377 µM) | 
O=C(O)c1cn(C2CC2)c2ccc(F)cc2c1=O | 45.1% |  |  |  |  |  | 
Cc1c(C(=O)O)c(=O)c2cc(F)c(N3CCNCC3)cc2n1C1CC1 | 49.9% |  |  |  |  |  | 
O=c1ccn(C2CC2)c2cc(N3CCNCC3)c(F)cc12 | 57.4% | 16 mg/L (≈ 55.7 µM) | 8 mg/L (≈ 27.8 µM) | 8 mg/L (≈ 27.8 µM) | 8 mg/L (≈ 27.8 µM) | 1 mg/L (≈ 3.48 µM) | Activity (SH-SY5Y [10]): 33%; MIC (Enterobacter cloacae): 0.5 mg/L (≈ 1.74 µM); MIC (Escherichia coli): < 0.12 mg/L
O=C(O)c1cn(C2CC2)c2cc(N3CCNCC3)c(F)cc2c1=S | 27.1% |  |  |  |  |  | 
